# How the values were obtained:
# [1] = system: MT4; test: Antiproliferative activity against human MT4 cells after 96 hrs by MTT assay; format: functional, cell-based; conditions: MT4, 96 h
# How it was run: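 Exponentially growing MT-4 cells (CD4+ human T-cells carrying integrated HTLV-1 genome), seeded at 1×10^5 cells/mL in RPMI-1640 with 10% FCS and antibiotics. Serial dilutions of compound (DMSO stock 100 mM, diluted in medium), 37 °C, 5% CO₂, 96 h. Viability read by MTT. 50% inhibition versus untreated controls by linear regression. Mean ± SD of three independent determinations.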
# [2] = system: HL-60(TB); test: Growth inhibition of human HL-60(TB) cells after 48 hrs by sulforhodamine B assay; format: functional; conditions: HL-60, 48 h
# How it was run: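 NCI 60-cell-line screen, HL-60(TB) included. Compound given at five 10-fold dilutions from 10^-4 to 10^-8 M. Cells exposed for the last 48 h of a 72 h incubation. Growth or viability estimated by sulforhodamine B protein assay. GI50 is the concentration giving 50% growth inhibition. Values outside the tested range are reported as greater or less than the highest or lowest concentration.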
# [3] = system: K562; test: Growth inhibition of human K562 cells after 48 hrs by sulforhodamine B assay; format: functional; conditions: K562, 48 h
# How it was run: (§1)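 NCI 60-cell-line screen. Compounds tested at five 10-fold dilutions from 10^-4 to 10^-8 M. Cells exposed for the last 48 h of a 72 h incubation, growth estimated by sulforhodamine B protein assay. GI50 is the concentration giving 50% growth inhibition. Values beyond the tested range are expressed as greater or lesser than the extreme concentration.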
# [4] = Growth inhibition of human MOLT4 cells after 48 hrs by sulforhodamine B assay; format: functional; conditions: MOLT-4, 48 h; how it was run: as §1
# [5] = system: SR; test: Growth inhibition of human SR cells after 48 hrs by sulforhodamine B assay; format: functional
# [6] = system: A549; test: Growth inhibition of human A549 cells after 48 hrs by sulforhodamine B assay; format: functional; conditions: A549, 48 h; how it was run: as §1
# [7] = system: HOP-62; test: Growth inhibition of human HOP62 cells after 48 hrs by sulforhodamine B assay; format: functional; conditions: HOP-62, 48 h; how it was run: as §1
# [8] = Growth inhibition of human HOP92 cells after 48 hrs by sulforhodamine B assay; format: functional; conditions: HOP-92, 48 h; how it was run: as §1
# [9] = system: NCI-H322M; test: Growth inhibition of human NCI-H322M cells after 48 hrs by sulforhodamine B assay; format: functional; how it was run: as §1
# [10] = system: NCI-H522; test: Growth inhibition of human NCI-H522 cells after 48 hrs by sulforhodamine B assay; format: functional; conditions: NCI-H522, 48 h; how it was run: as §1
# [11] = Growth inhibition of human COLO205 cells after 48 hrs by sulforhodamine B assay; format: functional; conditions: COLO 205, 48 h; how it was run: as §1
# [12] = system: HCT-116; test: Growth inhibition of human HCT116 cells after 48 hrs by sulforhodamine B assay; format: functional; conditions: HCT-116, 48 h; how it was run: as §1
# [13] = system: HCT-15; test: Growth inhibition of human HCT15 cells after 48 hrs by sulforhodamine B assay; format: functional; conditions: HCT-15, 48 h; how it was run: as §1
# [14] = system: HT-29; test: Growth inhibition of human HT-29 cells after 48 hrs by sulforhodamine B assay; format: functional; conditions: HT-29, 48 h; how it was run: as §1
# [15] = system: KM12; test: Growth inhibition of human KM12 cells after 48 hrs by sulforhodamine B assay; format: functional; conditions: KM12, 48 h; how it was run: as §1
# [16] = system: SW-620; test: Growth inhibition of human SW620 cells after 48 hrs by sulforhodamine B assay; format: functional; conditions: SW-620, 48 h
# [17] = system: SF-268; test: Growth inhibition of human SF268 cells after 48 hrs by sulforhodamine B assay; format: functional; conditions: SF-268, 48 h
# [18] = system: SNB-19; test: Growth inhibition of human SNB19 cells after 48 hrs by sulforhodamine B assay; format: functional; conditions: SNB-19, 48 h
# [19] = system: SNB-75; test: Growth inhibition of human SNB75 cells after 48 hrs by sulforhodamine B assay; format: functional; conditions: SNB-75, 48 h
# [20] = system: U-251; test: Growth inhibition of human U251 cells after 48 hrs by sulforhodamine B assay; format: functional; conditions: U-251, 48 h
# [21] = Growth inhibition of human LOXIMVI cells after 48 hrs by sulforhodamine B assay; format: functional; conditions: LOX IMVI; how it was run: as §1
# [22] = system: Malme-3M; test: Growth inhibition of human MALME-3M cells after 48 hrs by sulforhodamine B assay; format: functional; how it was run: as §1
# [23] = system: MDA-MB-435; test: Growth inhibition of human MDA-MB-435 cells after 48 hrs by sulforhodamine B assay; format: functional; conditions: MDA-MB-435, 48 h; how it was run: as §1
# [24] = system: SK-MEL-2; test: Growth inhibition of human SK-MEL-2 cells after 48 hrs by sulforhodamine B assay; format: functional; conditions: SK-MEL-2, 48 h
# [25] = system: SK-MEL-5; test: Growth inhibition of human SK-MEL-5 cells after 48 hrs by sulforhodamine B assay; format: functional; conditions: SK-MEL-5, 48 h
# [26] = system: UACC-257; test: Growth inhibition of human UACC257 cells after 48 hrs by sulforhodamine B assay; format: functional; conditions: UACC-257, 48 h
# [27] = system: IGROV-1; test: Growth inhibition of human IGROV1 cells after 48 hrs by sulforhodamine B assay; format: functional; conditions: IGROV-1, 48 h; how it was run: as §1
# [28] = system: OVCAR-4; test: Growth inhibition of human OVCAR4 cells after 48 hrs by sulforhodamine B assay; format: functional; conditions: OVCAR-4, 48 h; how it was run: as §1
# [29] = Growth inhibition of human NCI-ADR-RES cells after 48 hrs by sulforhodamine B assay; format: functional; how it was run: as §1
# [30] = system: SK-OV-3; test: Growth inhibition of human SKOV3 cells after 48 hrs by sulforhodamine B assay; format: functional; conditions: SK-OV-3, 48 h
# [31] = system: A498; test: Growth inhibition of human A498 cells after 48 hrs by sulforhodamine B assay; format: functional; conditions: A498, 48 h; how it was run: as §1
# [32] = system: ACHN; test: Growth inhibition of human ACHN cells after 48 hrs by sulforhodamine B assay; format: functional; how it was run: as §1
# [33] = system: CAKI-1; test: Growth inhibition of human CAKI-1 cells after 48 hrs by sulforhodamine B assay; format: functional; conditions: CAKI-1, 48 h; how it was run: as §1
# [34] = system: SN12C; test: Growth inhibition of human SN12C cells after 48 hrs by sulforhodamine B assay; format: functional
# [35] = system: TK-10; test: Growth inhibition of human TK10 cells after 48 hrs by sulforhodamine B assay; format: functional; conditions: TK-10, 48 h
# [36] = system: PC-3; test: Growth inhibition of human PC3 cells after 48 hrs by sulforhodamine B assay; format: functional; conditions: PC-3, 48 h
# [37] = system: DU-145; test: Growth inhibition of human DU145 cells after 48 hrs by sulforhodamine B assay; format: functional; conditions: DU-145, 48 h; how it was run: as §1
# [38] = system: MDA-MB-231; test: Growth inhibition of human MDA-MB-231 cells after 48 hrs by sulforhodamine B assay; format: functional; conditions: MDA-MB-231, 48 h; how it was run: as §1
# [39] = Growth inhibition of human BT549 cells after 48 hrs by sulforhodamine B assay; format: functional; conditions: BT-549, 48 h; how it was run: as §1
# [40] = system: T47D; test: Growth inhibition of human T47D cells after 48 hrs by sulforhodamine B assay; format: functional
# [41] = system: MDA-MB-468; test: Growth inhibition of human MDA-MB-468 cells after 48 hrs by sulforhodamine B assay; format: functional; conditions: MDA-MB-468, 48 h; how it was run: as §1
# [42] = Growth inhibition of human RPMI8226 cells after 48 hrs by sulforhodamine B assay; format: functional; conditions: RPMI-8226, 48 h
# [43] = Growth inhibition of human RXF393 cells after 48 hrs by sulforhodamine B assay; format: functional; conditions: RXF 393, 48 h
smiles,measurement,setting,value
COc1ccc2[nH]c(-c3ccccc3)c(/C=C(\C#N)S(=O)(=O)c3ccccc3)c2c1,EC50,[1],1.3 µM
same,GI50,[2],2.4 µM
same,GI50,[3],1.4 µM
same,GI50,[4],4.7 µM
same,GI50,[5],2.2 µM
same,GI50,[6],6 µM
same,GI50,[7],8.3 µM
same,GI50,[8],6.1 µM
same,GI50,[9],30.1 µM
same,GI50,[10],4 µM
same,GI50,[11],7.4 µM
same,GI50,[12],3.7 µM
same,GI50,[13],4 µM
same,GI50,[14],3.5 µM
same,GI50,[15],3 µM
same,GI50,[16],4 µM
same,GI50,[17],13.3 µM
same,GI50,[18],13.5 µM
same,GI50,[19],5.9 µM
same,GI50,[20],4.6 µM
same,GI50,[21],7.4 µM
same,GI50,[22],19.4 µM
same,GI50,[23],1.1 µM
same,GI50,[24],3.7 µM
same,GI50,[25],3.1 µM
same,GI50,[26],4.9 µM
same,GI50,[27],4.8 µM
same,GI50,[28],8.3 µM
same,GI50,[29],3.8 µM
same,GI50,[30],7.1 µM
same,GI50,[31],9.3 µM
same,GI50,[32],12.9 µM
same,GI50,[33],4.5 µM
same,GI50,[34],7.8 µM
same,GI50,[35],17.5 µM
same,GI50,[36],8.3 µM
same,GI50,[37],10.1 µM
same,GI50,[38],7.5 µM
same,GI50,[39],11.6 µM
same,GI50,[40],5.2 µM
same,GI50,[41],4.2 µM
N#C/C(=C\c1c(-c2ccccc2)[nH]c2ccccc12)S(=O)(=O)c1ccccc1,EC50,[1],0.4 µM
same,GI50,[2],1.8 µM
same,GI50,[3],0.348 µM
same,GI50,[4],2.2 µM
same,GI50,[42],0.714 µM
same,GI50,[5],17.3 µM
same,GI50,[6],3.7 µM
same,GI50,[7],9.3 µM
same,GI50,[8],10.3 µM
same,GI50,[9],9.2 µM
same,GI50,[10],4.6 µM
same,GI50,[11],1.4 µM
same,GI50,[12],2 µM
same,GI50,[13],1.1 µM
same,GI50,[14],0.595 µM
same,GI50,[15],0.652 µM
same,GI50,[16],0.57 µM
same,GI50,[17],4.5 µM
same,GI50,[18],8.3 µM
same,GI50,[19],1.7 µM
same,GI50,[20],2.6 µM
same,GI50,[21],4.6 µM
same,GI50,[22],8.4 µM
same,GI50,[23],0.288 µM
same,GI50,[24],12.7 µM
same,GI50,[25],1.82 µM
same,GI50,[26],18.2 µM
same,GI50,[27],3.3 µM
same,GI50,[28],5.5 µM
same,GI50,[29],1.1 µM
same,GI50,[30],6.8 µM
same,GI50,[31],11 µM
same,GI50,[32],7 µM
same,GI50,[33],5.5 µM
same,GI50,[43],3.6 µM
same,GI50,[34],5.2 µM
same,GI50,[35],5.6 µM
same,GI50,[36],3.4 µM
same,GI50,[37],2.9 µM
same,GI50,[38],3.8 µM
same,GI50,[39],11.6 µM
same,GI50,[40],3.8 µM
same,GI50,[41],1.9 µM
CCOC(=O)C(=Cc1c(-c2ccccc2)[nH]c2ccccc12)C(=O)OCC,EC50,[1],2.3 µM
same,GI50,[2],4.4 µM
same,GI50,[3],3.6 µM
same,GI50,[4],3.9 µM
same,GI50,[42],0.219 µM
same,GI50,[5],2.1 µM
same,GI50,[6],6.4 µM
same,GI50,[7],5.5 µM
same,GI50,[8],8.8 µM
same,GI50,[9],12.7 µM
same,GI50,[10],3.4 µM
same,GI50,[11],4.9 µM
same,GI50,[12],4.3 µM
same,GI50,[13],4.1 µM
same,GI50,[14],4.6 µM
same,GI50,[15],3.5 µM
same,GI50,[16],5.6 µM
same,GI50,[17],6.8 µM
same,GI50,[18],23.9 µM
same,GI50,[19],7 µM
same,GI50,[20],4.9 µM
same,GI50,[21],5.6 µM
same,GI50,[22],8.9 µM
same,GI50,[23],3.4 µM
same,GI50,[24],4.7 µM
same,GI50,[25],3.8 µM
same,GI50,[26],7.5 µM
same,GI50,[27],5.7 µM
same,GI50,[28],10.5 µM
same,GI50,[29],2.9 µM
same,GI50,[30],13.6 µM
same,GI50,[31],16.9 µM
same,GI50,[32],4.4 µM
same,GI50,[33],10.3 µM
same,GI50,[43],3.7 µM
same,GI50,[34],5.1 µM
same,GI50,[35],13.6 µM
same,GI50,[36],3.3 µM
same,GI50,[37],9.7 µM
same,GI50,[38],5.8 µM
same,GI50,[39],5.3 µM
same,GI50,[40],2.7 µM
same,GI50,[41],3.1 µM
